pIC50: −log10 of the molar value. Entries after “also recorded” stand apart in the source; their conditions may differ. Blank lines part the entries; values can stand above or below the compound they belong to.
Key:
Clk (Cdc-like kinase) 2 = details: cited from earlier work
CK2α2β2 holoenzyme = CK2α2β2 holoenzyme (Homo sapiens, UniProt P68400); experiment: CK2 radiometric kinase assay, holoenzyme versus CK2α; assay type: biochemical; details: CK2β-independent peptide substrate
How it was run: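 Radiometric CK2 assay comparing isolated human recombinant CK2α with the CK2α₂β₂ holoenzyme across increasing test compound concentrations, using a CK2β-independent peptide substrate. ATP was 100 μM unless stated otherwise.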

CK2α [1] = target: T1, CK2α (Homo sapiens, UniProt P68400); experiment: kinase selectivity profiling, residual kinase activity; assay type: biochemical; details: compound at 50 μM
T1 sequence (P68400 whole entry): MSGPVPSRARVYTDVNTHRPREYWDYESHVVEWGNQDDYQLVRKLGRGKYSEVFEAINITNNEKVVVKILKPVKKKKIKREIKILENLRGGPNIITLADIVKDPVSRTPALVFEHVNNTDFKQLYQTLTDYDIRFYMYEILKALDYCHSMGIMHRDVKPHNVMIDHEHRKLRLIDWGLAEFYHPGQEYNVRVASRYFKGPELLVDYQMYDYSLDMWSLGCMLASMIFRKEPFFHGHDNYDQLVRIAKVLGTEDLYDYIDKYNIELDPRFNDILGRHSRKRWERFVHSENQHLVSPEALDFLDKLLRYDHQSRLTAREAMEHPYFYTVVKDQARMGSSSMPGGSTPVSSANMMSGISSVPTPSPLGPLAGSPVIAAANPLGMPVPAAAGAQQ
How it was run: (§1)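 The test compound was profiled against a panel of 44 human kinases, with ATP set to the Km of each kinase. Remaining activity was read as % inhibition of each kinase.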

EphA4 = EphA4 (Homo sapiens, UniProt P54764); experiment: as above; assay type: biochemical; details: read-out: % inhibition of EphA4
EphA4, sequence (P54764 20-986): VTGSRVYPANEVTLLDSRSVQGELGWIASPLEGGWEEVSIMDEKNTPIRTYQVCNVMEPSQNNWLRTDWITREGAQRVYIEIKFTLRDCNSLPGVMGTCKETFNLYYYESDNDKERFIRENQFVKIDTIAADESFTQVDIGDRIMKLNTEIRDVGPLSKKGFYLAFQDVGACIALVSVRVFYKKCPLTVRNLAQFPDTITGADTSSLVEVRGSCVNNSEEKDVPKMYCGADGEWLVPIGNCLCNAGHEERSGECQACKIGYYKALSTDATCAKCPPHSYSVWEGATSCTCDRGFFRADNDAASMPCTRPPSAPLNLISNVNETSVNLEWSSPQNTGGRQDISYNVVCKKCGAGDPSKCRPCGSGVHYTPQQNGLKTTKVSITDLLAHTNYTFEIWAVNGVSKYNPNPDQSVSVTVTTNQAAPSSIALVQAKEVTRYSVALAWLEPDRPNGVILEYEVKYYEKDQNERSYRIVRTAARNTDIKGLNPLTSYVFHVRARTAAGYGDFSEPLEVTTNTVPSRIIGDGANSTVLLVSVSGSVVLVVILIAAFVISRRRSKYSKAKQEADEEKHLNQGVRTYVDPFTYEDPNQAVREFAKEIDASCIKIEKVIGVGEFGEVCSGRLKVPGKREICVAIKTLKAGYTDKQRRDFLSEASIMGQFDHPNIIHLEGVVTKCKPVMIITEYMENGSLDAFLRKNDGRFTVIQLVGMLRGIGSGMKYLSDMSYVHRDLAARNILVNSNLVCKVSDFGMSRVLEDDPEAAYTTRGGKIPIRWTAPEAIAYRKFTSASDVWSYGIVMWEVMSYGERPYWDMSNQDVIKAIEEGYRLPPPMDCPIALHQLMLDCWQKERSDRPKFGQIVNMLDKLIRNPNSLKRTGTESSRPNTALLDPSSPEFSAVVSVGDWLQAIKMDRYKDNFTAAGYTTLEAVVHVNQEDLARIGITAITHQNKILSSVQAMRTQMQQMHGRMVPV
How it was run: as §1

pim-1 = pim-1 (Homo sapiens, UniProt P11309); experiment: as above; assay type: biochemical; details: read-out: % inhibition of pim-1
pim-1, sequence (P11309 whole entry): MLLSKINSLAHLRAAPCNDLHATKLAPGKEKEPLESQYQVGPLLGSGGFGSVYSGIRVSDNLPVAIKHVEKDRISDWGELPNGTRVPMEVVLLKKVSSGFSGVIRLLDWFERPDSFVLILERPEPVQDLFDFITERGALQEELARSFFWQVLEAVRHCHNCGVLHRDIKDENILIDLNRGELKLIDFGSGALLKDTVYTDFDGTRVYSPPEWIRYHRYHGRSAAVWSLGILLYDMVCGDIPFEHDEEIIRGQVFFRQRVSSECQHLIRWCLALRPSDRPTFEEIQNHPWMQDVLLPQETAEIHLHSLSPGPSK
How it was run: as §1

CK2α [2] = target: T1, CK2α; experiment: CK2 radiometric kinase assay; assay type: biochemical; details: compared with compound 2
CK2α [3] = target: T1, CK2α; experiment: NMR Saturation Transfer Difference; assay type: binding; details: compound 500 μM, CK2α 5 μM
CK2α^1–335 = target: T2, CK2α^1–335 (Homo sapiens, UniProt P68400); experiment: native mass spectrometry binding and competition; details: 10 μM CK2α; for binding stoichiometry to CK2α by native mass spectrometry: 100 μM IP6 or 10–40 μM 6, 5% DMSO
T2 sequence (P68400 1-335): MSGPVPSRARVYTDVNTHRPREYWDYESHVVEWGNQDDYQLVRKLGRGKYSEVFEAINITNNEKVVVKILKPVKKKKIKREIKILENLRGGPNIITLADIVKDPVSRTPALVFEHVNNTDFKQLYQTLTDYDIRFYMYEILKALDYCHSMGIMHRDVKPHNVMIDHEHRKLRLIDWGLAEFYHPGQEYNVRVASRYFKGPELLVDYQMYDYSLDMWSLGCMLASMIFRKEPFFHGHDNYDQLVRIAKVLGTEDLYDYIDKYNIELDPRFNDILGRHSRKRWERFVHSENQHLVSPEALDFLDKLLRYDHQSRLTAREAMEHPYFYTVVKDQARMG

water solubility = assay type: physicochemical; details: qualitative, relative to the other compounds of the series
GSK3β = GSK3β (Homo sapiens, UniProt P49841); experiment: kinase selectivity profiling, residual kinase activity; assay type: biochemical; details: read-out: % inhibition of GSK3β
GSK3β, sequence (P49841 whole entry): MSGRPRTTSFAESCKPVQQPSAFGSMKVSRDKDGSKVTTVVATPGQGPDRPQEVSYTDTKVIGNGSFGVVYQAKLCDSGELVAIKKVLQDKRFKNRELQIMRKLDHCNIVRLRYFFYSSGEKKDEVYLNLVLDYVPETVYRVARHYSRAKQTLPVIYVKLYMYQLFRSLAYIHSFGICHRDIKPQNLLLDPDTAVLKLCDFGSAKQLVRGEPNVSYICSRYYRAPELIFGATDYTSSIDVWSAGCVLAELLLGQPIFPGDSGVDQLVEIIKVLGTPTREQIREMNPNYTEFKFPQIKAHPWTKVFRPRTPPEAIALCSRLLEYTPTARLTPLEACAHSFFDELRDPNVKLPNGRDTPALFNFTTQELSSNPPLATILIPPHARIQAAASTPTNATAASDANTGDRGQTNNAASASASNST
How it was run: as §1

ACVR1 (ALK2) = target: T3, ACVR1 (ALK2) (Homo sapiens, UniProt Q04771); experiment: as above; assay type: biochemical; details: read-out: % inhibition of ACVR1
T3 sequence (Q04771 21-509): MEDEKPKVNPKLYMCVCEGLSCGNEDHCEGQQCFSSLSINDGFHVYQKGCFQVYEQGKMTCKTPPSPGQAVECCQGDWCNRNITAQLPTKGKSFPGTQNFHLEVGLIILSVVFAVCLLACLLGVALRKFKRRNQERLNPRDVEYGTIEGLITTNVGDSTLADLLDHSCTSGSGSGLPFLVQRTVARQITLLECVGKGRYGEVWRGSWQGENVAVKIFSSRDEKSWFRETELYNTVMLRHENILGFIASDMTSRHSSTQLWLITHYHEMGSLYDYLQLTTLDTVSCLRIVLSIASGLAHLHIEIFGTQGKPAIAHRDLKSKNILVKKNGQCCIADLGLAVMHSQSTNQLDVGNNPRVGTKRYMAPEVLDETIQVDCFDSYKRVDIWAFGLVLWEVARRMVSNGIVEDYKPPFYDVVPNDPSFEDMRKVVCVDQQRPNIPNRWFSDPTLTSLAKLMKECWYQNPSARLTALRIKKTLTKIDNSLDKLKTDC
How it was run: as §1

Clk4 = Clk4 (Homo sapiens, UniProt Q9HAZ1); experiment: as above; assay type: biochemical; details: read-out: % inhibition of Clk4
Clk4, sequence (Q9HAZ1 whole entry): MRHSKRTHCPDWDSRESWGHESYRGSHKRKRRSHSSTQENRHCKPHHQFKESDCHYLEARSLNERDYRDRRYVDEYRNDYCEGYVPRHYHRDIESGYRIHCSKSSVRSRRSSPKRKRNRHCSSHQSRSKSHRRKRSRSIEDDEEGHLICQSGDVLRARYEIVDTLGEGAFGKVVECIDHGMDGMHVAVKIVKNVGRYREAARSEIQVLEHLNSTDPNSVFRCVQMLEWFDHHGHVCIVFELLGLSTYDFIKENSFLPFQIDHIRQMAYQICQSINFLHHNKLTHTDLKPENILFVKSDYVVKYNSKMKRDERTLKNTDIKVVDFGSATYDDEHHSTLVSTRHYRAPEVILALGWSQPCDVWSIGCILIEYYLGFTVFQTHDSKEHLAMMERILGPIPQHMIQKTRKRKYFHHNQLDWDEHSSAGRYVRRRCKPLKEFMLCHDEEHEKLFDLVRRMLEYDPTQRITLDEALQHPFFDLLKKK
How it was run: as §1

MLCK (MLCK2) = target: T4, MLCK (MLCK2) (Homo sapiens, UniProt Q32MK0); experiment: as above; assay type: biochemical; details: read-out: % inhibition of MLCK
T4 sequence (Q32MK0 1-819): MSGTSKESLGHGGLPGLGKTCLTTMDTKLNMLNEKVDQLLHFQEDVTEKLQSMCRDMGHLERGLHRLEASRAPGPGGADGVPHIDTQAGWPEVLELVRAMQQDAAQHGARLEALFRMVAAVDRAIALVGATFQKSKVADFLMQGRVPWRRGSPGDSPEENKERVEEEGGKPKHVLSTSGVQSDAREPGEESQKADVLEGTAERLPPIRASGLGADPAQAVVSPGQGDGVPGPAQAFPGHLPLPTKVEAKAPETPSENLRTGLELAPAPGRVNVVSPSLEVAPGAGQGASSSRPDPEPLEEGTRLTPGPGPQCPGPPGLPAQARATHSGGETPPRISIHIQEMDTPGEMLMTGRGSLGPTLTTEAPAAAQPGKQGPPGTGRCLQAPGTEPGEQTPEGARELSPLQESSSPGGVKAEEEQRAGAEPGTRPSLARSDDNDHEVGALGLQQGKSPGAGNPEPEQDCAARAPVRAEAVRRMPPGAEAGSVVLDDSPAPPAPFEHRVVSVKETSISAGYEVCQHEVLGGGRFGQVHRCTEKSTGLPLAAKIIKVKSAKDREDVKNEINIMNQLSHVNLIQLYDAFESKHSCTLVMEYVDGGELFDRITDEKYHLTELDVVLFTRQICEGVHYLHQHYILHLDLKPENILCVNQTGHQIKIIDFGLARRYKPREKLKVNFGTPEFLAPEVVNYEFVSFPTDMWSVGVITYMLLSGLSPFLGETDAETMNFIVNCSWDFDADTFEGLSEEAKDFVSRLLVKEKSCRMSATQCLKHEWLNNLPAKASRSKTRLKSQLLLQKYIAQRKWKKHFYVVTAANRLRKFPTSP
How it was run: as §1

Clk2 = Clk2 (Homo sapiens, UniProt P49760); experiment: as above; assay type: biochemical; details: read-out: % inhibition of Clk2
Clk2, sequence (P49760 whole entry): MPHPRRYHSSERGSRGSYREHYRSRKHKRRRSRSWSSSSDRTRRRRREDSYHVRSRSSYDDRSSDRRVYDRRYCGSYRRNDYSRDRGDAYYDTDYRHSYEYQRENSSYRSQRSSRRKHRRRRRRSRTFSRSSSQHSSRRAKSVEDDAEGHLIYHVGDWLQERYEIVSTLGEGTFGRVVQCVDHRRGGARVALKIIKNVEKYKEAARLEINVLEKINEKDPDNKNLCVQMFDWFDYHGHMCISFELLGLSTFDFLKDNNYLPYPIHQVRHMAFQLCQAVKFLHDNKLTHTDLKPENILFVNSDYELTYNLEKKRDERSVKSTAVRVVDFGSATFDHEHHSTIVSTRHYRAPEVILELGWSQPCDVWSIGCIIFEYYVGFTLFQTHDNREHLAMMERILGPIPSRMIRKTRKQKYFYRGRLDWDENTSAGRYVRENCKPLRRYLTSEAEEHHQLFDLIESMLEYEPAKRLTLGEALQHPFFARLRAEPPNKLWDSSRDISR
How it was run: as §1

Dyrk1A = Dyrk1A (Homo sapiens, UniProt Q13627); experiment: as above; assay type: biochemical; details: read-out: % inhibition of Dyrk1A
How it was run: as §1

CK2α2β2 holoenzyme, sequence (P68400 whole entry): as the sequence (P68400 whole entry) above
CK2α2β2 holoenzyme, sequence (P67870 whole entry partner): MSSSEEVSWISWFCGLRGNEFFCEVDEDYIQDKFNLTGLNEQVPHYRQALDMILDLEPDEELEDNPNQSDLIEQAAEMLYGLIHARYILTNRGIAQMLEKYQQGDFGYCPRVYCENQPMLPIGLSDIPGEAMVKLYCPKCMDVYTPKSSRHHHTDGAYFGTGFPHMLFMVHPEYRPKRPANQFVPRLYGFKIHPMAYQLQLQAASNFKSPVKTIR

SMILES: O=C(O)c1ccc2c(c1)nc(Nc1cccc(Cl)c1)c1ccncc12 [CX-4945, 5-(3-chlorophenylamino)benzo[c][2,6]naphthyridine-8-carboxylic acid]
- pIC50 (Clk (Cdc-like kinase) 2): 8.40

SMILES: O=C(O)c1cccc(Nc2nc(-c3cccc([N+](=O)[O-])c3)cs2)c1 [Compound 1, 3-((4-(3-nitrophenyl)thiazol-2-yl)amino)benzoic acid]
- inhibition of CK2α2β2 holoenzyme compared with CK2α (CK2α2β2 holoenzyme): inhibited to the same extent

SMILES: O=C(O)c1ccc(Nc2nc(-c3cccc([N+](=O)[O-])c3)cs2)cc1 [Compound 2, 4-((4-(3-nitrophenyl)thiazol-2-yl)amino)benzoic acid]
- inhibition of CK2α (CK2α [1]): full inhibition
- inhibition at 50 µM (EphA4): 55%
- inhibition at 50 µM (pim-1): 54%

SMILES: O=[N+]([O-])c1cccc(-c2csc(Nc3ccccc3)n2)c1 [Compound 3, [4-(3-Nitro-phenyl)-thiazol-2-yl]-phenyl-amine]
- CK2α inhibitory activity, in words (SAR) (CK2α [2]): significant loss of activity

SMILES: COC(=O)c1ccc(Nc2nc(-c3cccc([N+](=O)[O-])c3)cs2)cc1 [Compound 4, 4-[4-(3-Nitro-phenyl)-thiazol-2-ylamino]-benzoic acid methyl ester]
- CK2α inhibitory activity, in words (SAR) (CK2α [2]): significant loss of activity

SMILES: O=C(O)c1ccc(Nc2nccs2)cc1 [Compound 5, 4-(Thiazol-2-ylamino)-benzoic acid]
- CK2α inhibitory activity, in words (SAR) (CK2α [2]): complete lack of activity

SMILES: O=C(O)c1ccc(Nc2nc(-c3ccccn3)cs2)cc1 [Compound 9, 4-(4-Pyridin-2-yl-thiazol-2-ylamino)-benzoic acid]
- water solubility (water solubility): superior water solubility; also recorded: relatively good solubility in water

More lines, main results first:

- STD NMR competition with CX-4945 for binding to CK2α (CK2α [3]; CX-4945 100 μM): did not bind to the same site as CX-4945
- binding stoichiometry to CK2α by native mass spectrometry (CK2α^1–335): various stoichiometries
- native MS competition with IP6 for binding to CK2α (CK2α^1–335; 10 μM compound, 100 μM IP6): competitive ligand of IP6
SMILES: O=C(O)c1ccc(Nc2nc(-c3ccccc3)cs2)cc1 [Compound 6, 4-(4-Phenyl-thiazol-2-ylamino)-benzoic acid]
- STD NMR competition with AMP-PNP for binding to CK2α (CK2α [3]; AMP-PNP 500 μM): AMP-PNP was not able to bind to CK2α in the presence of 2-aminothiazole 6
- water solubility (water solubility): superior water solubility; also recorded: relatively good solubility in water

- inhibition at 50 µM (EphA4): 73%
- inhibition at 50 µM (GSK3β): 71%
- inhibition at 50 µM (ACVR1 (ALK2)): 66%
- inhibition at 50 µM (Clk4): 61%
- inhibition at 50 µM (MLCK (MLCK2)): 61%
- inhibition at 50 µM (Clk2): ~30%
- inhibition at 50 µM (Dyrk1A): ~30%
SMILES: O=C(O)c1ccc(Nc2nc(-c3cccc(Br)c3)cs2)cc1 [Compound 7, 4-[4-(3-Bromo-phenyl)-thiazol-2-ylamino]-benzoic acid]

- binding stoichiometry to CK2α by native mass spectrometry (CK2α^1–335): 1:1 and 1:2 stoichiometry
SMILES: O=P(O)(O)OC1C(OP(=O)(O)O)C(OP(=O)(O)O)C(OP(=O)(O)O)C(OP(=O)(O)O)C1OP(=O)(O)O (stereo not shown) [IP6, inositol hexakisphosphate, reference compound]

From article PMC7667462 (Journal of medicinal chemistry, 2019)
